Laboratory results as given in ChEMBL document CHEMBL2176870 (J Med Chem, 2012).
Values after ≈ are worked out from the molar mass of the structure shown.

Legend:
Streptococcus pneumoniae = assay: Antibacterial activity against Streptococcus pneumoniae D39 after 18 hrs by broth microdilution method; format: functional; conditions: D39, 18 h
In short: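 CLSI broth microdilution with 2-fold dilutions from 0.06 to 64 μg/mL. Cation-adjusted Mueller–Hinton broth with 2.5% lysed horse blood, inoculum 5 × 10^5 CFU/mL, grown at 35 °C for 18 h in 5% CO2. MIC is the lowest concentration showing no visible growth.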

Enterococcus faecalis = assay: Antibacterial activity against Enterococcus faecalis ATCC 29212 after 18 hrs by broth microdilution method; format: functional; conditions: ATCC 29212, 18 h
In short: (§1)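 CLSI broth microdilution with serial 2-fold dilutions from 0.06 to 64 μg/mL. Cation-adjusted Mueller–Hinton broth, inoculum 5 × 10^5 CFU/mL, incubated at 35 °C for 18 h. MIC taken as the lowest concentration with no visible growth.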

Escherichia coli = assay: Antibacterial activity against Escherichia coli C7 after 18 hrs by broth microdilution method; format: functional; conditions: C7, 18 h
Staphylococcus aureus = assay: Antibacterial activity against Staphylococcus aureus CIP54.146 after 18 hrs by broth microdilution method; format: functional; conditions: CIP54.146, 18 h; in short: as §1
[1] = target: T1, Enoyl-[acyl-carrier-protein] reductase [NADH] FabI (Escherichia coli K-12, UniProt P0AEK4); assay: Inhibition of Escherichia coli FabI using crotonoyl-CoA as substrate preincubated for 90 mins
T1 sequence (P0AEK4 whole entry): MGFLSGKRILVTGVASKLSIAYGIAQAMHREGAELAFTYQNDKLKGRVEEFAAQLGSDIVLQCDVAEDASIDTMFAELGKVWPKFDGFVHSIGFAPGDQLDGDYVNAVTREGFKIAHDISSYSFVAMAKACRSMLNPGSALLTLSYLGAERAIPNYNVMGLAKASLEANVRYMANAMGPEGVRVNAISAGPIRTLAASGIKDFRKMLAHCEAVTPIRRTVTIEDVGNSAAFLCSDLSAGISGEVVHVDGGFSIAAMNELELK
In short: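 Recombinant C-terminal 6-His-tagged E. coli FabI (40 nM) in 50 mM Hepes pH 7.5, 100 μM DTT, 0.006% Triton X-100. Enzyme preincubated with 20 μM NADH, 10 μM NAD+ and inhibitor in DMSO for 90 min at room temperature. Reaction started with 50 μM crotonoyl-CoA. 6–10 concentrations; IC50 by Langmuir fit.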

| SMILES | MIC (Streptococcus pneumoniae) | MIC (Enterococcus faecalis) | MIC (Escherichia coli) | MIC (Staphylococcus aureus) | IC50 [1] |
| --- | --- | --- | --- | --- | --- |
| CCCc1ccc(Oc2ccc(OC)cc2)c(O)c1 | > 32 µg/mL | > 32 µg/mL | 4 µg/mL (≈ 15.5 µM) | 0.25 µg/mL (≈ 0.968 µM) | 230 nM |
| CCc1ccc(Oc2ccc(NCCCO)cc2F)c(O)c1 | > 32 µg/mL | > 32 µg/mL | 16 µg/mL (≈ 52.4 µM) | 0.25 µg/mL (≈ 0.819 µM) | 1000 nM |
| OCc1ccc(Oc2cccc(F)n2)c(O)c1 | > 32 µg/mL | > 32 µg/mL | > 32 µg/mL | 4 µg/mL (≈ 17 µM) | 29000 nM |
| CCc1ccc(Oc2ccccc2NC)c(O)c1 | > 32 µg/mL | > 32 µg/mL | > 32 µg/mL | 4 µg/mL (≈ 16.4 µM) | 112000 nM |
| CCc1ccc(Oc2ccc(N3CC(CNC(C)=O)OC3=O)cc2F)c(O)c1 (configuration not stated) | > 32 µg/mL | > 32 µg/mL | > 32 µg/mL | 4 µg/mL (≈ 10.3 µM) | 6100 nM |
| Cc1ccc(Oc2cccc(F)n2)c(O)c1 | > 32 µg/mL | > 32 µg/mL | 16 µg/mL (≈ 73 µM) | 4 µg/mL (≈ 18.2 µM) | 3500 nM |
| CCc1ccc(Oc2ccc(S(=O)(=O)NCCO)cc2F)c(O)c1 | > 32 µg/mL | > 32 µg/mL | 16 µg/mL (≈ 45 µM) | 0.25 µg/mL (≈ 0.703 µM) | 1200 nM |
| CCc1ccc(Oc2ccc(/C(C)=N/OC)cc2F)c(O)c1 | 16 µg/mL (≈ 52.7 µM) | > 32 µg/mL | > 32 µg/mL | 1 µg/mL (≈ 3.3 µM) | 14000 nM |
| CCCc1ccc(Oc2cccc(F)n2)c(O)c1 | 64 µg/mL (≈ 259 µM) | > 32 µg/mL | 4 µg/mL (≈ 16.2 µM) | 0.25 µg/mL (≈ 1.01 µM) |  |
| Oc1cc(CC(F)(F)F)ccc1Oc1cccc(F)n1 | > 64 µg/mL | > 32 µg/mL | 4 µg/mL (≈ 13.9 µM) | 0.25 µg/mL (≈ 0.87 µM) |  |
| CCc1ccc(Oc2ccc(S(=O)(=O)CCC3OCCO3)cc2)c(O)c1 | > 32 µg/mL | > 32 µg/mL | 16 µg/mL (≈ 42.3 µM) | 0.25 µg/mL (≈ 0.661 µM) | 380 nM |
| Oc1cc(Br)ccc1Oc1cccc(F)n1 | 64 µg/mL (≈ 225 µM) | > 32 µg/mL | 1 µg/mL (≈ 3.52 µM) | 0.25 µg/mL (≈ 0.88 µM) | 120 nM |
| CCc1ccc(Oc2ccc(S(N)(=O)=O)cc2F)c(O)c1 | > 32 µg/mL | > 32 µg/mL | 1 µg/mL (≈ 3.21 µM) | 0.25 µg/mL (≈ 0.803 µM) | 860 nM |
| Oc1cc(CCCn2cncn2)ccc1Oc1cccc(F)n1 | > 32 µg/mL | > 32 µg/mL | > 32 µg/mL | 4 µg/mL (≈ 12.7 µM) | 6900 nM |
| CCCNc1ccc(Oc2ccc(CC)cc2O)c(F)c1 | 16 µg/mL (≈ 55.3 µM) | > 32 µg/mL | 16 µg/mL (≈ 55.3 µM) | 0.25 µg/mL (≈ 0.864 µM) | 850 nM |
| COCc1ccc(Oc2cccc(F)n2)c(O)c1 | > 32 µg/mL | > 32 µg/mL | 16 µg/mL (≈ 64.2 µM) | 4 µg/mL (≈ 16 µM) | 14000 nM |
| CCc1ccc(Oc2cccc(F)n2)c(O)c1 | > 64 µg/mL | > 32 µg/mL | 4 µg/mL (≈ 17.1 µM) | 0.25 µg/mL (≈ 1.07 µM) | 590 nM |

| SMILES | MIC (Streptococcus pneumoniae) | MIC (Enterococcus faecalis) | MIC (Escherichia coli) | MIC (Staphylococcus aureus) | IC50 [1] |
| --- | --- | --- | --- | --- | --- |
| CCCc1ccc(Oc2cccc(OC)c2)c(O)c1 | > 32 µg/mL | > 32 µg/mL | 16 µg/mL (≈ 61.9 µM) | 1 µg/mL (≈ 3.87 µM) | 3100 nM |
| CCCc1ccc(Oc2cccc(NC(C)=O)c2)c(O)c1 | > 32 µg/mL | > 32 µg/mL | > 32 µg/mL | 16 µg/mL (≈ 56.1 µM) | 44000 nM |
| CCc1ccc(Oc2ccc(C(C)=O)cc2F)c(O)c1 | 16 µg/mL (≈ 58.3 µM) | 16 µg/mL (≈ 58.3 µM) | 1 µg/mL (≈ 3.65 µM) | 0.062 µg/mL (≈ 0.226 µM) | 110 nM |
| Oc1cc(C(F)=C(F)F)ccc1Oc1cccc(F)n1 | > 32 µg/mL | > 32 µg/mL | 16 µg/mL (≈ 56.1 µM) | 1 µg/mL (≈ 3.51 µM) |  |
| Oc1cc(Cl)ccc1Oc1cccc(F)n1 | 64 µg/mL (≈ 267 µM) | > 32 µg/mL | 0.25 µg/mL (≈ 1.04 µM) | 0.25 µg/mL (≈ 1.04 µM) | 550 nM |
| Oc1cc(Cn2ccnc2)ccc1Oc1cccc(F)n1 | > 32 µg/mL | > 32 µg/mL | > 32 µg/mL | 16 µg/mL (≈ 56.1 µM) | 56000 nM |
| CCc1ccc(Oc2ccc(S(=O)(=O)NCCc3ccccn3)cc2F)c(O)c1 | > 32 µg/mL | > 32 µg/mL | 16 µg/mL (≈ 38.4 µM) | 0.25 µg/mL (≈ 0.6 µM) | 150 nM |
| CCc1ccc(Oc2ccc(S(C)(=O)=O)cc2F)c(O)c1 | > 32 µg/mL | > 32 µg/mL | 1 µg/mL (≈ 3.22 µM) | 0.25 µg/mL (≈ 0.806 µM) | 140 nM |
| CCc1ccc(Oc2ccc(S(C)(=O)=O)cc2)c(O)c1 | > 32 µg/mL | > 32 µg/mL | 16 µg/mL (≈ 54.7 µM) | 0.25 µg/mL (≈ 0.855 µM) | 810 nM |
| Oc1cc(C(O)C(F)(F)F)ccc1Oc1cccc(F)n1 (configuration not stated) | > 32 µg/mL | > 32 µg/mL | 16 µg/mL (≈ 52.8 µM) | 1 µg/mL (≈ 3.3 µM) | 3400 nM |
| CC(C)Cc1ccc(Oc2cccc(F)n2)c(O)c1 | > 32 µg/mL | > 32 µg/mL | 4 µg/mL (≈ 15.3 µM) | 1 µg/mL (≈ 3.83 µM) | 570 nM |
| CCc1ccc(Oc2ccccc2N)c(O)c1 | > 32 µg/mL | > 32 µg/mL | 4 µg/mL (≈ 17.4 µM) | 0.25 µg/mL (≈ 1.09 µM) | 160 nM |
| Oc1cc(Cn2cncn2)ccc1Oc1cccc(F)n1 | > 32 µg/mL | > 32 µg/mL | 16 µg/mL (≈ 55.9 µM) | 4 µg/mL (≈ 14 µM) | 5200 nM |
| CCCNS(=O)(=O)c1ccc(Oc2ccc(CC)cc2O)c(F)c1 | 16 µg/mL (≈ 45.3 µM) | > 32 µg/mL | 4 µg/mL (≈ 11.3 µM) | 0.062 µg/mL (≈ 0.175 µM) | 240 nM |
| CCc1ccc(Oc2cc(C)ccc2N)c(O)c1 | 16 µg/mL (≈ 65.8 µM) | > 32 µg/mL | 16 µg/mL (≈ 65.8 µM) | 1 µg/mL (≈ 4.11 µM) | 42000 nM |
| Cc1ccc(-c2ccc(Oc3cccc(F)n3)c(O)c2)cc1 | 16 µg/mL (≈ 54.2 µM) | > 32 µg/mL | 8 µg/mL (≈ 27.1 µM) | 8 µg/mL (≈ 27.1 µM) | 6500 nM |
| CCc1ccc(Oc2ccc(NS(=O)(=O)C3CC3)cc2F)c(O)c1 | > 32 µg/mL | > 32 µg/mL | 16 µg/mL (≈ 45.5 µM) | 1 µg/mL (≈ 2.85 µM) | 2300 nM |
